Experimental data as given in ChEMBL document CHEMBL5107946, “SF5- and SCF3-substituted tetrahydroquinoline compounds as potent bactericidal agents against multidrug-resistant persister Gram-positive bacteria” (RSC Med Chem, 2021).
≈ marks a conversion by molar mass, not a printed value. Calls of active or inactive are those of the source. No cut-off for these calls is given here.

Columns and labels:
Enterococcus faecalis [1] = assay: Antibacterial activity against vancomycin-resistant Enterococcus faecalis ATCC 51575 assessed as bacterial growth inhibition incubated for 18 to 20 hrs by CLSI based broth microdilution assay; assay type: functional; conditions: time 18-20 hrs
Method in brief: (§1)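 CLSI broth microdilution; compounds and control antibiotics made up at 10 mg mL−1 in DMSO (stock), serially diluted 1:2 across the plate. Inoculum adjusted to 0.5 McFarland, then diluted 1:100 into wells. Plates incubated static at 37 °C for 18–20 h before MIC read.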

Listeria monocytogenes = assay: Antibacterial activity against Listeria monocytogenes ATCC 19115 assessed as bacterial growth inhibition incubated for 18 to 20 hrs by CLSI based broth microdilution assay; assay type: functional; conditions: time 18-20 hrs
Method in brief: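 MIC by CLSI broth microdilution. Compounds were made as 10 mg mL−1 DMSO stocks and serially diluted 1:2. Inoculum was set to 0.5 McFarland and diluted 1:100 into the wells. Plates were incubated static at 37 °C for 18–20 h before reading the MIC.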

Staphylococcus aureus [2] = assay: Antibacterial activity against methicillin-resistant Staphylococcus aureus USA300 (ARLG 1570) assessed as bacterial growth inhibition incubated for 18 to 20 hrs by CLSI based broth microdilution assay; assay type: functional; conditions: time 18-20 hrs; method in brief: as §1
Staphylococcus aureus [3] = assay: Antibacterial activity against methicillin-resistant Staphylococcus aureus ST239 (ARLG 1665) assessed as bacterial growth inhibition incubated for 18 to 20 hrs by CLSI based broth microdilution assay; assay type: functional; conditions: time 18-20 hrs; method in brief: as §1
Cell membrane = assay: Induction of cell membrane permeability in Staphylococcus aureus ATCC 25923 at 1 ug/ml incubated for […] by Sytox green based fluorescence method; conditions: dose 1.0 µg/ml
Method in brief: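 Exponential-phase cells (OD600 0.2–0.3) washed three times in PBS and resuspended in PBS + 10% TSB. Sytox green added to 5 μM final and equilibrated 15–30 min in the dark. Fluorescence (ex 504/em 522 nm) read for 10 min baseline, then every 3 min for 3 h after addition. Run in triplicate; 1% Triton X-100 as positive control.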

Staphylococcus aureus [4] = assay: Bactericidal activity against methicillin-resistant Staphylococcus aureus ATCC 33592 assessed as reduction in colony forming unit at 1 x MIC incubated for 18 to 24 hrs by Time-kill analysis; assay type: functional, organism-based; conditions: time 18-24 hrs
Method in brief: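 Log-phase time-kill. Overnight TSB culture diluted 1:1000 and grown to OD600 0.6, then diluted 1 in 10 in TSB (about 2.92 × 10^6 CFU per mL). Exposed at 1× or 4× MIC in triplicate at 37 °C. Samples taken at 0, 2, 4, 8, 12 and 24 h, serially diluted in PBS, plated on TSA in duplicate and counted after 18–20 h.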

Enterococcus faecium = assay: Antibacterial activity against vancomycin-resistant Enterococcus faecium ATCC 700221 assessed as bacterial growth inhibition incubated for 18 to 20 hrs by CLSI based broth microdilution assay
Enterococcus faecalis [5] = assay: Bactericidal activity against vancomycin-resistant Enterococcus faecalis ATCC 51575 assessed as reduction in colony forming unit incubated for 20 hrs; assay type: functional
Method in brief: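 Follows the broth microdilution MIC plate. 4 μL taken from each well without growth, spotted in duplicate on tryptic soy agar and incubated static at 37 °C for 20 h. MBC taken as the concentration giving 99.9% reduction in CFU.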

Staphylococcus aureus [6] = assay: Antibacterial activity against methicillin-resistant Staphylococcus aureus ST239 (ARLG 1644) assessed as bacterial growth inhibition incubated for 18 to 20 hrs by CLSI based broth microdilution assay; assay type: functional; conditions: time 18-20 hrs; method in brief: as §1
Staphylococcus aureus [7] = assay: Bactericidal activity against persister methicillin-resistant Staphylococcus aureus ATCC 33592 assessed as reduction in colony forming unit at 4 x MIC incubated for 6 hrs by Time-kill analysis; assay type: functional, organism-based
Method in brief: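 Stationary-phase (persister) time-kill. Overnight TSB culture diluted 1 in 10 in TSB directly (about 2.92 × 10^6 CFU per mL), with no regrowth step. Exposed at 1× or 4× MIC in triplicate at 37 °C. Samples taken at 0, 2, 4 and 6 h, serially diluted in PBS, plated on TSA in duplicate and incubated 18–24 h.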

Staphylococcus aureus [8] = assay: Antibacterial activity against methicillin-resistant Staphylococcus aureus ST1312 (ARLG 1649) assessed as bacterial growth inhibition incubated for 18 to 20 hrs by CLSI based broth microdilution assay; assay type: functional; conditions: time 18-20 hrs; method in brief: as §1
Staphylococcus aureus [9] = assay: Antibacterial activity against Staphylococcus aureus ATCC 25923 assessed as bacterial growth inhibition incubated for 18 to 20 hrs by CLSI based broth microdilution assay; assay type: functional; conditions: time 18-20 hrs; method in brief: as §1

## FC(F)(F)c1n[nH]cc1[C@@H]1Nc2ccc(S(F)(F)(F)(F)F)cc2[C@H]2[C@@H]3CC[C@@H](C3)[C@H]21
Enterococcus faecalis [1]
  MIC: 4 µg/mL (≈ 8.71 µM)
Listeria monocytogenes
  MIC: 2 µg/mL (≈ 4.35 µM)
Staphylococcus aureus [2]
  MIC: 2 µg/mL (≈ 4.35 µM)
Staphylococcus aureus [3]
  MIC: 2 µg/mL (≈ 4.35 µM)
Cell membrane
  Activity: Active
Staphylococcus aureus [4]
  Activity: Active
Enterococcus faecium
  MIC: 2 µg/mL (≈ 4.35 µM)
Enterococcus faecalis [5]
  MBC: 8 µg/mL (≈ 17.4 µM)
Staphylococcus aureus [6]
  MIC: 2 µg/mL (≈ 4.35 µM)
Staphylococcus aureus [7]
  Activity: Active
Staphylococcus aureus [8]
  MIC: 2 µg/mL (≈ 4.35 µM)
Staphylococcus aureus [9]
  MIC: 2 µg/mL (≈ 4.35 µM)
